From ChEMBL document CHEMBL1150117, “Two new subergane-based sesquiterpenes from a Taiwanese Gorgonian coral Subergorgia suberosa” (2002)
Values after ≈ are worked out from the molar mass of the structure shown.

Assays:
[1] = system: HeLa; experiment: Cytotoxicity against human HeLa cells after 4 hrs by MTT assay; assay type: functional; conditions: read-out: ED50 (the source's name)
Procedure, shortened: (§1)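 KB and HeLa cells from ATCC; growth inhibition read by MTT colorimetric method; ED50 in μg/mL.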

[2] = system: KB; experiment: Cytotoxicity against human KB cells after 4 hrs by MTT assay; assay type: functional; conditions: read-out: ED50 (the source's name); procedure, shortened: as §1

Structure (SMILES)	EC50 [1]	EC50 [2]
C[C@@H]1C(CO)=C[C@@]2(C)CC[C@@H]3[C@@H](C)CC[C@@]132 [SUBERGORGIOL]	> 10 µg/mL	> 10 µg/mL
CC(=O)O[C@H]1C[C@H](C)[C@H]2CC[C@]3(C)C=C(C(=O)O)[C@@H](C)[C@]123	> 10 µg/mL	> 10 µg/mL
C[C@@H]1CC(=O)[C@@]23[C@@H](C)C(C(=O)O)=C[C@]2(C)CC[C@@H]13 [SUBERGORGIC ACID]	> 10 µg/mL	> 10 µg/mL
C[C@@H]1C(C(=O)O)=C[C@@]2(C)CC[C@@H]3[C@@H](C)C[C@H](O)[C@@]132	> 10 µg/mL	> 10 µg/mL
COC(=O)C1=C[C@@]2(C)CC[C@@H]3[C@@H](C)C[C@H](OC(C)=O)[C@@]32[C@@H]1C	> 10 µg/mL	> 10 µg/mL
COC(=O)C1=C[C@@]2(C)CC[C@@H]3[C@@H](C)CC(=O)[C@@]32[C@@H]1C [SUBERGORGIC ACID METHYL ESTER]	–	4.3 µg/mL (≈ 16.4 µM)
